These results are taken from ChEMBL document CHEMBL1137547, “Synthesis and antifungal activities of novel 2-aminotetralin derivatives” (2007).

In brackets after ≈: the same amount, converted by molar mass. Where only a bound is given, the exact number is not on record here.

Format in all cases: functional
The test system of experiment [1] is Candida albicans. As to the kind of experiment: Antifungal activity against Candida albicans after 24 hrs. In short, it runs like this: (§1)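 Candida yeasts were tested by NCCLS microdilution in RPMI 1640 buffered with 0.165 M MOPS and incubated at 35 °C. Compounds were dissolved in DMSO and serially diluted in medium. Isolates came from ATCC or the clinic. The MIC was read at 24 h as the lowest concentration achieving ≥80% growth inhibition versus the control.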

For experiment [2], the system named is Aspergillus fumigatus. As to the kind of experiment: Antifungal activity against Aspergillus fumigatus. The essentials: (§2)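 NCCLS broth serial dilution in RPMI 1640 buffered with 0.165 M MOPS. Compounds were dissolved in DMSO and serially diluted in medium. Strains came from ATCC or clinical isolates. The growth MIC for filamentous fungi was read at 7 d, taken as the lowest concentration giving ≥80% turbidity inhibition versus the growth control.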

In experiment [3] the test system is Candida parapsilosis. As to the kind of experiment: Antifungal activity against Candida parapsilosis after 24 hrs. The note with it: Lodderomyces parapsilosis. In short, it runs like this:
as §1

The test system of experiment [4] is Fonsecaea compacta. As to the kind of experiment: Antifungal activity against Fonsecaea compacta. The essentials: as §2
Experiment [5] has as its system Cryptococcus neoformans. As to the kind of experiment: Antifungal activity against Cryptococcus neoformans after 72 hrs. The essentials: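 Cryptococcus neoformans was tested by NCCLS serial dilution in MOPS-buffered (0.165 M) RPMI 1640 at 35 °C. Compounds were dissolved in DMSO and diluted in medium. The MIC was read at 72 h as the lowest concentration giving turbidity inhibition of ≥80% relative to the growth control.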

Experiment [6] concerns Trichophyton rubrum. As to the kind of experiment: Antifungal activity against Trichophyton rubrum. The essentials: (§3)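 Dermatophytes were tested by NCCLS serial dilution in RPMI 1640 with 0.165 M MOPS and incubated at 28 °C. Compounds were dissolved in DMSO and diluted in medium. Strains came from ATCC or clinical isolates. The MIC was read at 7 d as the lowest concentration reducing turbidity by ≥80% relative to the drug-free control.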

For experiment [7], the system named is Microsporum. As to the kind of experiment: Antifungal activity against Microsporum gypseum. The essentials:
as §3

As usually defined, the MIC is the smallest concentration in the dilution series that meets the test's criterion for growth inhibition. A lower MIC goes with greater potency. Regarding `CCCCNC1CCc2cccc(O)c2C1` (configuration not stated), the minimal inhibitory concentration (MIC) in experiment [1], in experiment [2], in experiment [3], in experiment [4], in experiment [5] and in experiment [6] was more than 64 µM throughout. The MIC in experiment [7] is 64 µM (≈ 14 µg/mL).
For `NC1CCc2c(O)cccc2C1` (configuration not stated), the MIC in experiment [1] is more than 64 µM; in experiment [2] it was more than 64 µM; in experiment [3] it was more than 64 µM; in experiment [4] it was 32 µM (≈ 5.22 µg/mL); in experiment [5], more than 64 µM; in experiment [6], more than 64 µM. Also, the MIC in experiment [7] is more than 64 µM.
Turning to `NC1CCc2cc(O)ccc2C1` (configuration not stated), the MIC in experiment [1] was more than 64 µM; in experiment [2], more than 64 µM; in experiment [3] it was more than 64 µM; in experiment [4], 32 µM (≈ 5.22 µg/mL); in experiment [5], more than 64 µM; in experiment [6] it was more than 64 µM. This compound also registered an MIC in experiment [7] of more than 64 µM.
In the case of `NC1CCc2ccc(O)cc2C1` (configuration not stated), the MIC is more than 64 µM in experiment [1]; more than 64 µM in experiment [2]; more than 64 µM in experiment [3]; 32 µM (≈ 5.22 µg/mL) in experiment [4]; more than 64 µM in experiment [5]; more than 64 µM in experiment [6]. The compound further showed a minimum inhibitory concentration (MIC) in experiment [7] of more than 64 µM.
Take `CCCCCCCCNC1CCc2cccc(O)c2C1` (configuration not stated): the MIC in experiment [1] amounted to 2 µM (≈ 0.551 µg/mL); in experiment [3], 8 µM (≈ 2.2 µg/mL); in experiment [4], 4 µM (≈ 1.1 µg/mL); in experiment [5] it was 8 µM (≈ 2.2 µg/mL); in experiment [6], 8 µM (≈ 2.2 µg/mL); in experiment [7], 4 µM (≈ 1.1 µg/mL).
In the case of `COc1ccc2c(c1)CCC(N)C2` (configuration not stated), the MIC in experiment [1] was more than 64 µM; in experiment [2], more than 64 µM; in experiment [3], more than 64 µM; in experiment [4], more than 64 µM; in experiment [5] it was more than 64 µM; in experiment [6] it was 64 µM (≈ 11.3 µg/mL). Moreover, the MIC in experiment [7] was more than 64 µM.
`NC1CCc2cccc(O)c2C1` (configuration not stated): the MIC in experiment [1] was more than 64 µM; in experiment [2], more than 64 µM; in experiment [3], more than 64 µM; in experiment [4] it was 32 µM (≈ 5.22 µg/mL); in experiment [5] it was more than 64 µM; in experiment [6], more than 64 µM. In experiment [7], this compound yielded an MIC of more than 64 µM.
For the compound `CCCCNC1CCc2c(cccc2OC)C1` (configuration not stated), the MIC is more than 64 µM in experiment [1]; more than 64 µM in experiment [2]; more than 64 µM in experiment [3]; more than 64 µM in experiment [4]; more than 64 µM in experiment [5]; 64 µM (≈ 14.9 µg/mL) in experiment [6]. The MIC in experiment [7] was more than 64 µM.
Turning to `CCCCNC1CCc2ccc(OC)cc2C1` (configuration not stated), the minimum inhibitory concentration (MIC) in experiment [1] is 64 µM (≈ 14.9 µg/mL); in experiment [2], more than 64 µM; in experiment [3] it was 64 µM (≈ 14.9 µg/mL); in experiment [4] it was 4 µM (≈ 0.933 µg/mL); in experiment [5], more than 64 µM; in experiment [6], 4 µM (≈ 0.933 µg/mL). In experiment [7], this compound registered an MIC of 64 µM (≈ 14.9 µg/mL).
Turning to `CCCCCCCCCCCCNC1CCc2ccc(OC)cc2C1` (configuration not stated), the MIC in experiment [1] is 2 µM (≈ 0.691 µg/mL); in experiment [2], 16 µM (≈ 5.53 µg/mL); in experiment [3], 1 µM (≈ 0.346 µg/mL); in experiment [4], 8 µM (≈ 2.76 µg/mL); in experiment [5] it was 1 µM (≈ 0.346 µg/mL); in experiment [6] it was 2 µM (≈ 0.691 µg/mL). The compound further had an MIC in experiment [7] of 2 µM (≈ 0.691 µg/mL).
With `CCCCCCCCCCCCNC1CCc2cccc(OC)c2C1` (configuration not stated), the MIC turned out to be 4 µM (≈ 1.38 µg/mL) in experiment [1]; 32 µM (≈ 11.1 µg/mL) in experiment [2]; 16 µM (≈ 5.53 µg/mL) in experiment [3]; 8 µM (≈ 2.76 µg/mL) in experiment [4]; 16 µM (≈ 5.53 µg/mL) in experiment [5]; 4 µM (≈ 1.38 µg/mL) in experiment [6]. In addition, the MIC in experiment [7] was determined as 64 µM (≈ 22.1 µg/mL).
Turning to `CCCCCCCCCCCCNC1CCc2cc(O)ccc2C1` (configuration not stated), the MIC in experiment [1] was 1 µM (≈ 0.332 µg/mL); in experiment [2] it was more than 64 µM; in experiment [3] it was 8 µM (≈ 2.65 µg/mL); in experiment [4] it was 4 µM (≈ 1.33 µg/mL); in experiment [5], 2 µM (≈ 0.663 µg/mL); in experiment [6] it was 2 µM (≈ 0.663 µg/mL). Moreover, the MIC in experiment [7] was 8 µM (≈ 2.65 µg/mL).
As to `CCCCNC1CCc2c(O)cccc2C1` (configuration not stated), the MIC in experiment [1] was more than 64 µM; in experiment [2], more than 64 µM; in experiment [3] it was more than 64 µM; in experiment [4], 64 µM (≈ 14 µg/mL); in experiment [5], more than 64 µM; in experiment [6], 64 µM (≈ 14 µg/mL). For the same compound, in experiment [7], the MIC is more than 64 µM.
As to `CCCCNC1CCc2cc(O)ccc2C1` (configuration not stated), the MIC was more than 64 µM in experiment [1]; more than 64 µM in experiment [2]; more than 64 µM in experiment [3]; more than 64 µM in experiment [4]; more than 64 µM in experiment [5]; 64 µM (≈ 14 µg/mL) in experiment [6]. The same compound yielded an MIC in experiment [7] of more than 64 µM.
In the case of `CCCCCCCCCCCCNC1CCc2cccc(O)c2C1` (configuration not stated), the MIC in experiment [1] came to 16 µM (≈ 5.3 µg/mL); in experiment [2] it was 32 µM (≈ 10.6 µg/mL); in experiment [3], 32 µM (≈ 10.6 µg/mL); in experiment [4], 8 µM (≈ 2.65 µg/mL); in experiment [5] it was 32 µM (≈ 10.6 µg/mL); in experiment [6], 4 µM (≈ 1.33 µg/mL). The compound also yielded an MIC in experiment [7] of more than 64 µM.
Take `CCCCCCCCCCCCNC1CCc2ccc(O)cc2C1` (configuration not stated): the minimal inhibitory concentration (MIC) was 16 µM (≈ 5.3 µg/mL) in experiment [1]; more than 64 µM in experiment [2]; more than 64 µM in experiment [3]; 32 µM (≈ 10.6 µg/mL) in experiment [4]; 32 µM (≈ 10.6 µg/mL) in experiment [5]; 1 µM (≈ 0.332 µg/mL) in experiment [6]. In addition, in experiment [7], the lowest concentration to inhibit growth (MIC) was 4 µM (≈ 1.33 µg/mL).
`CCCCCCCCNC1CCc2c(cccc2OC)C1` (configuration not stated): the MIC stood at 8 µM (≈ 2.32 µg/mL) in experiment [1]; 16 µM (≈ 4.63 µg/mL) in experiment [2]; 16 µM (≈ 4.63 µg/mL) in experiment [3]; 4 µM (≈ 1.16 µg/mL) in experiment [4]; 16 µM (≈ 4.63 µg/mL) in experiment [5]; 8 µM (≈ 2.32 µg/mL) in experiment [6]. Besides, the MIC in experiment [7] is more than 64 µM.
In the case of `CCCCNC1CCc2cccc(OC)c2C1` (configuration not stated), the minimum inhibitory concentration (MIC) was more than 64 µM in experiment [1]; 64 µM (≈ 14.9 µg/mL) in experiment [2]; more than 64 µM in experiment [3]; 0.25 µM (≈ 0.0583 µg/mL) in experiment [4]; more than 64 µM in experiment [5]; 16 µM (≈ 3.73 µg/mL) in experiment [6]. This compound came in with an MIC in experiment [7] of 32 µM (≈ 7.47 µg/mL).
Turning to `COc1cccc2c1CCC(N)C2` (configuration not stated), the MIC in experiment [1] is more than 64 µM; in experiment [2] it was more than 64 µM; in experiment [3] it was more than 64 µM; in experiment [4], 64 µM (≈ 11.3 µg/mL); in experiment [5], more than 64 µM; in experiment [6], 8 µM (≈ 1.42 µg/mL). Moreover, in experiment [7], the MIC was more than 64 µM.
Take `COc1cccc2c1CC(N)CC2` (configuration not stated): the MIC in experiment [1] was more than 64 µM; in experiment [2], more than 64 µM; in experiment [3] it was more than 64 µM; in experiment [4], more than 64 µM; in experiment [5], more than 64 µM; in experiment [6] it was 64 µM (≈ 11.3 µg/mL). In experiment [7], this compound showed an MIC of more than 64 µM.
For the compound `CCCCCCCCCCCCNC1CCc2c(O)cccc2C1` (configuration not stated), the MIC in experiment [1] was 4 µM (≈ 1.33 µg/mL); in experiment [2], more than 64 µM; in experiment [3] it was more than 64 µM; in experiment [4], more than 64 µM; in experiment [5], more than 64 µM; in experiment [6] it was 32 µM (≈ 10.6 µg/mL). Moreover, it took 2 µM (≈ 0.663 µg/mL) to inhibit growth in experiment [7] (MIC).
`CCCCNC1CCc2cc(OC)ccc2C1` (configuration not stated): the MIC is 64 µM (≈ 14.9 µg/mL) in experiment [1]; more than 64 µM in experiment [2]; more than 64 µM in experiment [3]; more than 64 µM in experiment [4]; 64 µM (≈ 14.9 µg/mL) in experiment [5]; 64 µM (≈ 14.9 µg/mL) in experiment [6]. In experiment [7], this compound displayed an MIC of more than 64 µM.
Turning to `CCCCNC1CCc2ccc(O)cc2C1` (configuration not stated), the MIC is more than 64 µM in experiment [1]; more than 64 µM in experiment [2]; more than 64 µM in experiment [3]; 64 µM (≈ 14 µg/mL) in experiment [4]; more than 64 µM in experiment [5]; more than 64 µM in experiment [6]. Moreover, it took 64 µM (≈ 14 µg/mL) to inhibit growth in experiment [7] (MIC).
Consider `COc1ccc2c(c1)CC(N)CC2` (configuration not stated), for which the MIC was more than 64 µM in experiment [1]; more than 64 µM in experiment [2]; more than 64 µM in experiment [3]; more than 64 µM in experiment [4]; more than 64 µM in experiment [5]; 64 µM (≈ 11.3 µg/mL) in experiment [6]. In experiment [7], this compound showed an MIC of more than 64 µM.
